# From PubChem
# MT stabilize HCS – stabilizes microtubules in HeLa cells; 0.83% of 200,000 active; HeLa tubulin immunostaining HCS, 24 h; share of cells brighter than vehicle mean+2SD; % tubulin-high responders, % at 10 µM;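 active = plate Z-score above 3 for both tubulin-high and condensed-nucleus cell shares, with cell loss under 80%, at 10 µM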;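 note: anti alpha tubulin signal scored within the nucleus-defined area of each cell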
# Insulin prom up – MIN6 insulin promoter up-regulation. MIN6 insulin promoter-GFP reporter, high-content imaging; stronger effect = higher value. z-score at 5 µM. 0.3% of 190,000 active. AID 1625;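 active = z-score above 3 at 5 µM with at least 500 cells counted in the well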
# Autophagy mod – alters autophagy in cells; AID 463193; MEF GFP-LC3 puncta imaging; test concentration mostly 10 µM; calls only at 10 µM (by protocol); 0.98% of 190,000 active;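 active = percentage of spot-positive cells more than 3 SD above its plate mean, without a fluorescence outlier flag or 80% toxicity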
# TbHK1 inh – T. brucei hexokinase 1 inhibition; AID 1430; recombinant TbHK1, G6PDH-coupled NADH A340; inhibition, % at 10 µM; 0.11% of 220,000 active;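 active = inhibition of 50% or more in the single-dose primary screen; inactive = inhibition below 50%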
# b-catenin transl – beta-catenin nuclear translocation modulation; nuclear translocation activity, % at 5 µM; 0.3% of 190,000 active; HeLa beta-catenin nuclear translocation, immunofluorescence imaging;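 active = nuclear translocation activity above 50% at 5 µM, with a well cell count of 50 or more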;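 note: per-cell ratio of nuclear to cytoplasmic median beta-catenin stain intensity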
#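 Technique: fluorescence imaging of beta-catenin antibody stain plus DAPI / Material: human HeLa cell line / Incubation: compound treatment 24 h, 37°C, 5% CO2 / Read-out basis: % activation of per-cell nuclear versus cytoplasmic median beta-catenin signal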
# G6PDH ctr – inhibits Leuconostoc G6PDH, counter-screen for TbHK1 inhibitors | 7% of 210 active | purified G6PDH, NADH absorbance, 1 h | AID 2516 | inhibition, % at 10 µM | shares compounds with TbHK1 inh;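 active = at least 50% inhibition in the glucose-6-phosphate dehydrogenase coupled counterscreen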
# TbHK1 confirm – confirmation of Trypanosoma brucei hexokinase 1 inhibitors; shares compounds with TbHK1 inh; inhibition, % at 10 µM; AID 2560; recombinant TbHK1, G6PDH-coupled NADH A340 absorbance; 10% of 210 active;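 active = inhibition of at least 50% in both of the two screening runs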
# A number is an active result; i = inactive; nt = no result given. A selection: hits, their analogues and other compounds. The true share with any hit is near 1.9%.
SMILES,MT stabilize HCS,Insulin prom up,Autophagy mod,TbHK1 inh,b-catenin transl,G6PDH ctr,TbHK1 confirm
O=C(c1c(F)cccc1F)N1CCN=C1SCc1ccccc1,nt,i,nt,i,i,nt,nt
O=C(COc1ccc(Br)cc1)NNC(=S)NC(=O)c1ccccc1[N+](=O)[O-],i,i,i,60.9,i,i,i
O=C(N/N=C\c1cccc(Cl)c1)c1n[nH]c2c1CCCC2,i,i,i,i,i,nt,nt
CCOC(=O)c1sc2ncc([N+](=O)[O-])cc2c1N,nt,i,nt,i,i,nt,nt
CCOC(=O)N1CCN(C(=O)C2CCN(S(=O)(=O)N3CCCC3)CC2)CC1,i,nt,i,58.0,nt,i,i
Nc1nonc1-c1nc2ccccc2n1CC(=O)N/N=C\c1ccc(-c2ccc(Cl)cc2)o1,i,i,i,52.2,i,108.5,i
O=C(NNC1=Nc2cccc3cccc1c23)c1ccc(Br)cc1,i,nt,i,i,i,nt,nt
CCN(CCCNC(=O)CC(C(=O)N1CCc2ccccc21)n1ccnc1)c1ccccc1 (configuration not stated),i,i,i,55.5,i,i,i
